According to ChEMBL document CHEMBL1125029, “Chemical and biochemical studies of 2-propynylpyrrolidine derivatives. Restricted-rotation analogues of N-methyl-N-(1-methyl-4-pyrrolidino-2-butynyl)acetamide (BM-5)” (J Med Chem, 1990):

What was measured:
[1] = biological target: Muscarinic acetylcholine receptor; assay: Binding activity against Muscarinic acetylcholine receptor in rat cortex, using [3H]QNB as a radioligand.; assay type: tissue-based
How it was run: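 Radioligand 250 pM (30.0 Ci/mmol). Competitor at final 10^-12 to 10^-3 M. 10 μM atropine defines nonspecific binding. Filtration on PEI-soaked GF/B filters, scintillation counting. Apparent Ki from one-site competitive nonlinear fit.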

[2] = biological target: Muscarinic receptor M1 and M2 (Rattus norvegicus) (UniProt P08482+P10980); assay: The agonist ratio as the ratio of Ki against [3H]QNB to that of [3H]-CD; assay type: functional
[3] = biological target: Muscarinic acetylcholine receptor; assay: Binding activity to the muscarinic acetylcholine receptor in rat cortex, assayed using [3H]CD as a radioligand.; assay type: tissue-based
How it was run: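 Male Wistar rat cerebral cortex homogenate in 10 mM Na/K phosphate pH 7.4, diluted 1:300 (wet wt/v), ~0.75 mg protein per 2.0 mL. 1 nM radioligand (55.5 Ci/mmol), prepared fresh in buffer. Competitor 10^-12 to 10^-3 M. Nonspecific binding with 10 μM atropine. Rapid filtration on PEI-treated filters, scintillation counting. Apparent Ki by one-site competitive nonlinear regression.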

[4] = biological target: Muscarinic acetylcholine receptor; assay: Binding activity to the muscarinic acetylcholine receptor in rat cortex, assayed using [3H]PZ as a radioligand.; assay type: tissue-based
How it was run: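 Rat (male Wistar, 200-250 g) cortex homogenized in ice-cold Na/K phosphate buffer pH 7.4, diluted 1:400, ~0.55 mg protein per 2.0 mL. 0.1 nM radioligand (84.1 Ci/mmol), made fresh just before use. Unlabeled competitor at final 10^-12 to 10^-3 M. 10 μM atropine for nonspecific. Filtered, counted by liquid scintillation. One-site competitive fit gives apparent Ki.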

[5] = biological target: Muscarinic acetylcholine receptor; assay: Binding activity to muscarinic acetylcholine receptor in rat heart, assayed using [3H]QNB as a radioligand in the presence of Gpp(NH)p.
How it was run: (§1)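 Male Wistar rat heart ventricles flushed, minced, Polytron-homogenized in 10 mM Na/K phosphate pH 7.4, spun 48000 g 15 min 4 °C, resuspended, gauze-filtered, diluted 1:750, 0.15-0.2 mg protein/2.0 mL. 10 μM Gpp(NH)p added to homogenate for line 3. Competitor 10^-12 to 10^-3 M. 10 μM atropine nonspecific. Filtration, scintillation counting. Ki from one-site fit.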

[6] = biological target: Muscarinic acetylcholine receptor; assay: Binding activity to muscarinic acetylcholine receptor in rat heart, assayed using [3H]-QNB as a radioligand.; how it was run: as §1
[7] = biological target: T1, Muscarinic acetylcholine receptor M1 (Rattus norvegicus) (UniProt P08482); assay: Muscarinic 1 receptor agonistic activity as the selectivity ratio of Ki against [3H]-QNB to that of [3H]PZ; assay type: functional
T1 sequence (whole entry): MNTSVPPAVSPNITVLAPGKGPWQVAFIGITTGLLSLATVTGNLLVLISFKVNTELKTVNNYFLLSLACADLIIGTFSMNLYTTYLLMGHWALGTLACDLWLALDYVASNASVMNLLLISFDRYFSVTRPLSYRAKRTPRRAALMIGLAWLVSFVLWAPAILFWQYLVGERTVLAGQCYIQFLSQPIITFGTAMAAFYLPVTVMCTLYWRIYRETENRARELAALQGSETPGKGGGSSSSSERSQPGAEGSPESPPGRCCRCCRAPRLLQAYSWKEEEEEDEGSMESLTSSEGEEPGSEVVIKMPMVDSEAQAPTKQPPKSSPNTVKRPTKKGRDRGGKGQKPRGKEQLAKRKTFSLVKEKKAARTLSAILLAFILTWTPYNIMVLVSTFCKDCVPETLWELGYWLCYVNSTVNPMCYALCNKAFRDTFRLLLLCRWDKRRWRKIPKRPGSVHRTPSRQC

[8] = biological target: T1, Muscarinic acetylcholine receptor M1 (Rattus norvegicus); assay: Muscarinic 1 receptor agonistic activity as the selectivity ratio of Ki against [3H]-QNB+ Gpp(NH)p to that of [3H]PZ; assay type: functional
[9] = biological target: T2, Muscarinic acetylcholine receptor M2 (Rattus norvegicus) (UniProt P10980); assay: Muscarinic 2 receptor agonistic activity was determined as the selectivity ratio of Ki against [3H]QNB+ Gpp(NH)p to that of [3H]QNB; assay type: functional
T2 sequence (whole entry): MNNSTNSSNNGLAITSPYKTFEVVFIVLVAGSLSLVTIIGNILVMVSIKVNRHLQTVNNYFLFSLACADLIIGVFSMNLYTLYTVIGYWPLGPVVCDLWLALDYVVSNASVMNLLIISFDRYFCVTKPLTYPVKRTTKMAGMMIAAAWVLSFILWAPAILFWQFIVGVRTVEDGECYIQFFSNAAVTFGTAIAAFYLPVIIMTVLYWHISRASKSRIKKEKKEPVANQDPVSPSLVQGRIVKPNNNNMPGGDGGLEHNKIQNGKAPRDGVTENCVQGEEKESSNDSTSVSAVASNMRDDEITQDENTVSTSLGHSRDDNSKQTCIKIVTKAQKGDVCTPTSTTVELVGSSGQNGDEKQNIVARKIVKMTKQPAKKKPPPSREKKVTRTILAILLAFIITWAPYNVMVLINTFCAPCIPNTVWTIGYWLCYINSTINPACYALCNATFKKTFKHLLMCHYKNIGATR

`CC(=O)N1CCC[C@H]1C#CCN(C)C` was tested, and the Ki [1] was 48.9 µM, the Ratio [2] was 3.2 and the Ki [3] was 15.5 µM. The Ki [4] was 40 µM, the Ki [5] was 175 µM and the Ki [6] was 51.7 µM. The Ratio [7] was 1.3, the Ratio [8] was 4.4 and the Ratio [9] was 3.4.
`CC(=O)N1CCC[C@H]1C#CCN1CCCC1.Cl` was tested, and the Ki [1] was 4.96 µM, the Ratio [2] was 1.9 and the Ki [3] was 2.55 µM. It also gave a Ki [4] of 2.06 µM, a Ki [5] of 22.6 µM and a Ki [6] of 15.5 µM. It also gave a Ratio [7] of 7.5, a Ratio [8] of 11 and a Ratio [9] of 1.5.
